The subject of one test is HIV-1 Ba-L and IIIB. The experiment in a line: Virus-cell fusion. In kind it is cell-based. The conditions noted are these: for activity against VCF: result in words; for IC50: Human immunodeficiency virus 1, BAL|IIIB, read-out: IC50 against VCF. The essentials:
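MAGI-CCR5 cells, 10,000 per well, grown overnight in DMEM with 10% FBS. Medium replaced with test compound at 6 dilutions, each in triplicate. HIV-1 Ba-L (CCR5-tropic) or IIIB (CXCR4-tropic) added at ~10 TCID50/well. Assay run at 2% serum and incubated 48 h. Read-out is Tat-induced β-Gal expression by chemiluminescence.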

Test [1] addresses gp41 hydrophobic pocket (Fe(envC)3) (Human immunodeficiency virus type 1 group M subtype B, UniProt P04578). The experiment in a line: Surface plasmon resonance. In kind it is binding, HIV-1. The conditions noted are these: for kd: SPR 1:1 binding kinetic analysis, RUmax fixed; for kd1 / kd2: bivalent binding model. A general note: SPR reads the build-up and loss of mass on a sensor chip optically.

In test [2] the target is gp41 hydrophobic pocket (Fe(env2.0)3) (Human immunodeficiency virus type 1 group M subtype B, UniProt P04578). The test can be described thus: Fluorescence competitive binding assay for the hydrophobic pocket, Fe. More on the design: species or system HIV-1. The conditions noted are these: for Ki: Inhibition constant KI, dimers, 1:1 binding model with Rt = 7.2 µM, poor fit; for improvement (reduction) of KI over the respective monomer: compared with monomers 3 and 4.

In a further test the test system is HIV-1 Ba-L. The test can be described thus: CCR5-tropic MAGI antiviral assay. In kind it is cell-based. The conditions noted are these: Ba-L virus.
In another test the test system is HIV-1 IIIB. The experiment in a line: CXCR4-tropic MAGI antiviral assay. The conditions noted are these: IIIB virus. Type of test: cell-based.
The subject of the next test is HXB2 Env. The conditions noted are these: read-out: IC50 CCF; cell-cell fusion, three-subunit peptidomimetics; cited from earlier work.

The source of these data is article PMC5260928 (Bioorganic & medicinal chemistry, 2016).

On to `Nc1ccc(C(=O)N[C@@H](Cc2c[nH]c3ccccc23)C(=O)O)cc1OCCc1c[nH]c2ccccc12` [Compound 3, H2N-[Trp]-Trp-OH], for which the “activity against VCF” value with HIV-1 Ba-L and IIIB is given as “ineffective”. The same compound displayed a kd in test [1] of 0.834 s⁻¹.

Consider `Nc1ccc(C(=O)N[C@@H](Cc2c[nH]c3ccccc23)C(=O)O)cc1OCc1ccc(Cl)cc1` [Compound 4, H2N-[Phe4Cl]-Trp-OH], for which the “activity against VCF” value in the test with HIV-1 Ba-L and IIIB is recorded as “ineffective”. In test [1], this compound gave a kd of 0.820 s⁻¹.

As a reminder, the Ki is the dissociation constant of the complex between target and ligand, obtained from inhibition or displacement. Higher therefore signals a looser hold on the target. One may read the IC50 as the concentration that inhibits the measured activity by half. As for `O=C(CCC(=O)Nc1ccc(C(=O)N[C@@H](Cc2c[nH]c3ccccc23)C(=O)O)cc1OCCc1c[nH]c2ccccc12)NCCOCCOCCOCCNC(=O)CCC(=O)Nc1ccc(C(=O)N[C@@H](Cc2c[nH]c3ccccc23)C(=O)O)cc1OCCc1c[nH]c2ccccc12` [Compound 7], the Ki in test [2] is 1 µM. In the test on HIV-1 Ba-L and IIIB, the IC50 fell in the range of 3 to 5 µM. Also, the “residual fusion activity at plateau of antiviral activity” value in the test with HIV-1 Ba-L was ~ 20%. Besides, the “residual fusion activity at plateau of antiviral activity” value in the test with HIV-1 IIIB is listed as ~ 6%. In test [1], the kd was 0.060 s⁻¹, the kd1 is 0.0869 s⁻¹ and the kd2 was 0.0145 s⁻¹.

Compound `O=C(CCC(=O)Nc1ccc(C(=O)N[C@@H](Cc2c[nH]c3ccccc23)C(=O)O)cc1OCc1ccc(Cl)cc1)NCCOCCOCCOCCNC(=O)CCC(=O)Nc1ccc(C(=O)N[C@@H](Cc2c[nH]c3ccccc23)C(=O)O)cc1OCc1ccc(Cl)cc1` [Compound 8] displayed a Ki in test [2] of 5.3 µM. Also, the half-inhibitory concentration (IC50) in the test on HIV-1 Ba-L and IIIB fell in the range of 3 to 5 µM. In test [1], this compound had a kd of 0.037 s⁻¹, a kd1 of 0.0638 s⁻¹ and a kd2 of 0.0033 s⁻¹.

In the case of `O=C(CCc1c[nH]c2ccccc12)NCCCCCC(=O)Nc1ccc(C(=O)N[C@@H](Cc2c[nH]c3ccccc23)C(=O)O)cc1OCCc1c[nH]c2ccccc12` [Compound 10], the “improvement (reduction) of KI over the respective monomer” value in test [2] came out at 6 fold. Further, the IC50 with HIV-1 Ba-L and IIIB lay in the range of 13 to 17 µM. In test [1], the kd is 0.093 s⁻¹.

On to `O=C(CCc1c[nH]c2ccccc12)NCCCCCC(=O)Nc1ccc(C(=O)N[C@@H](Cc2c[nH]c3ccccc23)C(=O)O)cc1OCc1ccc(Cl)cc1` [Compound 11], for which the “improvement (reduction) of KI over the respective monomer” value in test [2] was 6 fold. Further, the IC50 in the test on HIV-1 Ba-L and IIIB lay in the range of 13 to 17 µM. For the same compound, in test [1], the kd came to 0.186 s⁻¹.

As to H2N-Asn-[Trp]-Trp-COOH, in the test with HXB2 Env, the half-inhibitory concentration (IC50) is 6 µM.

For the compound H2N-Trp-[Trp]-Leu-COOH, the IC50 in the test with HXB2 Env was 5 µM.
